Only some compounds are listed: those with a hit (about 2% of all), similar ones and a draw of the others.
TDP2 absorb: human TDP2 enzyme inhibitors, primary screen, biochemical, epi absorbance, recombinant enzyme. Tyrosyl-DNA phosphodiesterase 2 (Homo sapiens), O95551. inhibition, % at 12.8 µM. AID 720702, 2013. T5PNP hydrolysis, p-nitrophenol absorbance 415 nm. 0.34% of 370,000 active;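 active means inhibition above the mean of all tested compounds plus 3 SD, set per campaign, cut at about 25% in these data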;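 further: 0% = DMSO with enzyme and 100% = buffer with substrate but no TDP2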
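test system = human TDP2 enzyme | input = TDP2 enzyme at 120 nM final | medium = 50 mM Tris-HCl pH 7.5 with Mg2+, KCl, DTT, BSA | also added = T5PNP substrate, 5 mM | times = 2 h at 37 °C | technique = epi absorbance | benchmarks = high control without enzyme, low control DMSO plus TDP2 | replication = each compound tested once, singlicate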
ASAP1 GAP inh: inhibitors of human ASAP1 ArfGAP activity, primary screen, biochemical, fluorescence polarization. ASAP1-stimulated ARF1 GTP hydrolysis, GDP FP detection. 0.19% of 360,000 active. inhibition, % at 16.5 µM. Arf-GAP with SH3 domain, ANK repeat and PH domain-containing protein 1 (Homo sapiens), …. AID 624377, 2012;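 further: 0% = vehicle with enzyme and substrate and 100% = no enzyme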
Target sequence (Q9ULH1 325-724 limits assumed): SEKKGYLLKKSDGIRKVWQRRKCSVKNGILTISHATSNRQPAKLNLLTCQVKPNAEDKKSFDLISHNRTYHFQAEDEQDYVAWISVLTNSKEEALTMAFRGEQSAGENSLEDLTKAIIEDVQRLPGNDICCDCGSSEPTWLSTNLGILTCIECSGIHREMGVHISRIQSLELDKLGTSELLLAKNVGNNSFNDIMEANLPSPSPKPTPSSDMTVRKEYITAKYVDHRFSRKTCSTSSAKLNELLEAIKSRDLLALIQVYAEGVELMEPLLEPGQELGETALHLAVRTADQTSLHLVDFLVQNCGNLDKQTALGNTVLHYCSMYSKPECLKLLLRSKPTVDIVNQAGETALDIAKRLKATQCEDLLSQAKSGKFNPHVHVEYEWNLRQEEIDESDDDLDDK
ARFGAP1 inh: inhibitors of rat ARFGAP1 GAP activity, primary screen, biochemical, fluorescence polarization, GDP tracer; ADP-ribosylation factor GTPase-activating protein 1 (Rattus norvegicus), Q62848; Arfgap1-stimulated ARF1 GTP hydrolysis, GDP FP detection; inhibition, % at 16.5 µM; 0.26% of 360,000 active;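 active means inhibition above a per-plate limit, mean inhibition of low control wells plus 3 SD, cut at about 25% in these data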;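 further: 0% = DMSO wells with enzyme and 100% = wells lacking Arfgap1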
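Replicates: Single well per compound | Assay system: Truncated rat Arfgap1 GAP domain | Control set: No-Arfgap1 wells (100%) versus DMSO full-reaction wells (0%) | Times: Enzyme reaction 120 min at 25 °C after 20 min preincubation | Reagent: Human ARF1(Δ1-17)-GTP substrate | Measured by: Tracer-displacement fluorescence polarization with EDTA stop, 620/688 nm | Measure: Percent inhibition of Arfgap1-stimulated GTP hydrolysis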
MBD2 DNA inh: inhibitors of MBD2 binding to methylated DNA, primary screen, biochemical, TR-FRET, DNA-binding domain, human; 0.31% of 370,000 active; Methyl-CpG-binding domain protein 2 (Homo sapiens), Q9UBB5; AID 686964, 2013; MBD2 binding to methylated oligonucleotide; inhibition, % at 4.4 µM; in the data active means inhibition above about 13%
LEDGF integ inh: blockers of LEDGF/p75-dependent integrase strand transfer – biochemical, TR-FRET, high throughput, primary screen; HIV-1 integrase (with human LEDGF/p75); TR-FRET IN-LEDGF/p75 DNA integration, Eu/Cy5; inhibition, % at 3.7 µM; 0.64% of 370,000 active;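 active means inhibition above the screen-wide mean plus 3 SD, cut at about 13% in these data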;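 further: signal is the Cy5 over europium emission ratio at 671 and 618 nm; 0% = plate median of compound wells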
UHRF1 binding: UHRF1 methylated DNA binding inhibitors, primary screen, counter-screen for MBD2 inhibitor project, biochemical, TR-FRET, human UHRF1, single concentration; UHRF1 binding to methylated oligo; inhibition, % at 4.4 µM; 0.75% of 370,000 active; in the data active means inhibition above about 21%;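 further: UHRF1 SRA domain binding a hemimethylated CpG hairpin DNA probe; 0% = median of test compound wells and 100% = reference inhibitor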
ASAP1 inh confirm: ASAP1 GAP activity inhibitors, confirmation, biochemical, fluorescence polarization, human, triplicate | shares compounds with ASAP1 GAP inh | ASAP1-stimulated Arf1 GTPase, GDP fluorescence polarization | inhibition, % at 16.5 µM | 37% of 620 active;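 active means mean inhibition over triplicates exceeds the hit threshold derived for the earlier primary screening run, cut at about 25% in these data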
ARFGAP1 confirm: ARFGAP1 inhibitor hit confirmation, biochemical, fluorescence polarization, triplicate; shares compounds with ARFGAP1 inh; ARFGAP1-stimulated ARF1 GTP hydrolysis, GDP tracer FP; inhibition, % at 16.5 µM; 30% of 890 active;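 active means average inhibition over triplicates above the hit cutoff set in the earlier primary screen, cut at about 25% in these data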;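 further: 0% = Arfgap1 plus ARF1-GTP with DMSO and 100% = wells lacking Arfgap1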
TDP2 inh conf: human TDP2 enzyme inhibitors, retest, confirmation, biochemical, epi absorbance, recombinant enzyme. inhibition, % at 12.8 µM. 22% of 1,100 active. absorbance read-out. shares compounds with TDP2 absorb. AID 743263, 2014;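 further: 0% = vehicle with enzyme and 100% = no enzyme buffer only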
* hit, by the source's call; x = no result shown. Unless noted, no stated cut-off is given here; in the data, active means inhibition above about 25%; inactive means the rest.

SMILES	TDP2 absorb	ASAP1 GAP inh	ARFGAP1 inh	MBD2 DNA inh	LEDGF integ inh	UHRF1 binding	ASAP1 inh confirm	ARFGAP1 confirm	others
O=C(O)c1cccc2c1NC(C(=O)O)C1CC(Sc3ccccc3[N+](=O)[O-])C(Cl)C21 (stereo not drawn)	17	59*	35*	21*	52*	62*	61*	87*
CCC(NC(=O)OCc1ccccc1)P(=O)(Oc1ccccc1)Oc1ccccc1 (stereo not drawn)	3	x	x	-6	1	1	x	x
Brc1csc(N2CCNCC2)n1	3	x	x	0	0	0	x	x
CC(=O)N1c2ccccc2C(c2ccccc2)=NCC1C(=O)NCc1ccccc1 (stereo not drawn)	6	x	x	-2	-2	6	x	x
O=C(CN1C(=O)[C@@H](Cc2c[nH]c3ccccc23)N=C(c2ccccc2)c2ccccc21)NC1CCCCC1	-3	x	x	-4	0	-4	x	x
Nc1c(C(=O)NCc2ccco2)c2nc3ccccc3nc2n1Cc1ccccc1	20	1	4	0	8	-10	x	x
CN(C)c1ccc(/C=C/C=C/c2sc3ccccc3[n+]2C)cc1	-4	80*	92*	-23	-10	-4	109*	127*
O=c1[nH]cc(N(CCCl)CCCl)c(=O)[nH]1	0	x	x	-3	5	-5	x	x
CC[n+]1c(/C=C/C=C/c2ccc(N(C)C)cc2)sc2ccccc21	-3	98*	107*	-26	-24	-17	123*	159*
COCCCn1c(N)c(C(=O)NCCC(C)C)c2nc3ccccc3nc21	41*	27*	23	3	8	7	9	x	TDP2 inh conf=0
CN(C)c1ccc(/C=C/c2cc[n+](C)c3ccccc23)cc1	-2	44*	37*	9	-15	18	51*	49*
Nc1c(C(=O)NCc2ccco2)c2nc3ccccc3nc2n1Cc1ccc(F)cc1	9	32*	0	-1	6	-6	14	x
CCC(C)C1NC(=O)C(NC(=O)C(CC(C)C)N(C)C(=O)C2CCCN2C(=O)C(C)O)C(C)OC(=O)C(Cc2ccc(OC)cc2)N(C)C(=O)C2CCCN2C(=O)C(CC(C)C)NC(=O)[C@H](C)C(=O)[C@H](C(C)C)OC(=O)CC1O (stereo partly drawn)	-16	27*	5	2	1	6	3	x
CC[n+]1c(/C=C/N(C)c2ccccc2)sc2ccc(Cl)cc21	-7	3	-3	0	2	0	x	x

Assay outcomes deposited in PubChem by The Scripps Research Institute Molecular Screening Center.
